The results in this text go back to the array DNA melting data of Ke et al. (doi:10.1101/2024.01.08.574731).

Data set [1] is described as follows: folding enthalpy; higher = less favourable; fluorescence melt of hairpins on a sequencing array, two-state fit. As to conditions: sodium 0.088 M. An outline of the steps: (§1)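 Two-state fits, bootstrapped, provided melting temperature and folding enthalpy from Cy3 fluorescence normalised to pre-quench Cy3 and to control constructs. Library hairpins with annealed Cy3 and quencher oligos were imaged on a sequenced MiSeq flow cell in 50 mM Na-HEPES pH 8.0, 25 mM NaCl, at 2.5 °C intervals up to 60 °C. Four replicates were combined with inverse-variance weighting. A 9.35 °C upward shift was applied to fitted temperatures to match UV melts.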

Data set [2] is described as follows: melting temperature; fluorescence melt of hairpins on a sequencing array, two-state fit, raised by 9.35 °C to match UV melts. As to conditions: sodium 0.088 M. An outline of the steps:
as §1

In the case of GATCCGATAGCGGATC ((((((....)))))), in data set [1], the folding enthalpy was -38.9 kcal/mol. The Tm in data set [2] came to 54.3 °C.
For the sequence GATCCGATCCCGGATC ((((((....)))))), the folding enthalpy in data set [1] was -38.9 kcal/mol. The Tm in data set [2] was 55.6 °C.
For GATCCGATCGCGGATC ((((((....)))))) the same measures were -37.9 kcal/mol and 56 °C.
The like results for GATCCGATGCGGATC ((((((...)))))) were, in that order, -31 kcal/mol and 57.7 °C.
For GATCCGATGTCGGATC ((((((....)))))) the same measures were -37.6 kcal/mol and 61.6 °C.
For the sequence GATCCGATTACGGATC ((((((....)))))), the folding enthalpy in data set [1] is -34.2 kcal/mol. Besides, the Tm in data set [2] came to 58.4 °C.
On to GATCCGCACTCGGATC ((((((....)))))), for which, in data set [1], the folding enthalpy is -41 kcal/mol. The Tm in data set [2] was 56.5 °C.
For GATCCGCAGTCGGATC ((((((....)))))) the same measures were -35 kcal/mol and 55.9 °C.
Take GATCCGCCAACGGATC ((((((....)))))): the folding enthalpy in data set [1] is -36 kcal/mol. Moreover, in data set [2], the Tm worked out at 57.7 °C.
The like results for GATCCGCCGCGGATC ((((((...)))))) were, in that order, -40.5 kcal/mol and 56.5 °C.
The like results for GATCCGCCTACGGATC ((((((....)))))) were, in that order, -37.9 kcal/mol and 59.6 °C.
The like results for GATCCGCGAAAGCGATC (((.(((....)))))) were, in that order, -14 kcal/mol and 44.6 °C.
Turning to GATCCGCTAACGGATC ((((((....)))))), the folding enthalpy in data set [1] is -37.2 kcal/mol. Moreover, the Tm in data set [2] stood at 58.8 °C.
As to GATCCGCTGACGGATC ((((((....)))))), the folding enthalpy in data set [1] was -38 kcal/mol. In data set [2], the Tm is 60.7 °C.
The like results for GATCCGCTGCCGGATC ((((((....)))))) were, in that order, -36.4 kcal/mol and 57 °C.
The like results for GATCCGCTTCGGATC ((((((...)))))) were, in that order, -39 kcal/mol and 58.6 °C.
For GATCCGGAATCGGATC ((((((....)))))) the same measures were -45.2 kcal/mol and 62 °C.
On to GATCCGGACACGGATC ((((((....)))))), for which the folding enthalpy in data set [1] is -43.2 kcal/mol. Besides, the Tm in data set [2] turned out to be 66 °C.
On to GATCCGGACCGGATC ((((((...)))))), for which, in data set [1], the folding enthalpy was -34.6 kcal/mol. Moreover, the Tm in data set [2] is 57.3 °C.
The like results for GATCCGGAGCGGATC ((((((...)))))) were, in that order, -33.3 kcal/mol and 56.1 °C.
In the case of GATCCGGCTTCGGATC ((((((....)))))), the folding enthalpy in data set [1] is -39.8 kcal/mol. Further, in data set [2], the Tm is 59.5 °C.
The like results for GATCCGGGAAACTGGATC (((((.(....).))))) were, in that order, -41.7 kcal/mol and 52.1 °C.
For GATCCGGGACCGGATC ((((((....)))))) the same measures were -44.4 kcal/mol and 65.4 °C.
With GATCCGGGGACGGATC ((((((....)))))), the folding enthalpy in data set [1] was -41.6 kcal/mol. Also, in data set [2], the Tm amounted to 61.9 °C.
For GATCCGGTAGCGGATC ((((((....)))))) the same measures were -31.3 kcal/mol and 64.2 °C.
Regarding GATCCGGTTCCGGATC ((((((....)))))), the folding enthalpy in data set [1] is -43 kcal/mol. The Tm in data set [2] worked out at 62.7 °C.
The like results for GATCCGGTTCGGATC ((((((...)))))) were, in that order, -31.5 kcal/mol and 63.6 °C.
The like results for GATCCGGTTGCGGATC ((((((....)))))) were, in that order, -40.3 kcal/mol and 59.6 °C.
For GATCCGTAGACGGATC ((((((....)))))) the same measures were -42.9 kcal/mol and 58.2 °C.
For GATCCGTCACGGATC ((((((...)))))), in data set [1], the folding enthalpy is -34.7 kcal/mol. The Tm in data set [2] was determined as 60.6 °C.
For GATCCGTCCACGGATC ((((((....)))))) the same measures were -43 kcal/mol and 64.1 °C.
Take GATCCGTCGACGGATC ((((((....)))))): the folding enthalpy in data set [1] was -48.8 kcal/mol. In data set [2], the Tm was determined as 61.9 °C.
For GATCCGTCGCGGATC ((((((...)))))) the same measures were -35.8 kcal/mol and 59 °C.
The like results for GATCCGTGAACGGATC ((((((....)))))) were, in that order, -33.1 kcal/mol and 60.5 °C.
The like results for GATCCGTGATCGGATC ((((((....)))))) were, in that order, -32.1 kcal/mol and 58.6 °C.
On to GATCCGTTAGCGGATC ((((((....)))))), for which the folding enthalpy in data set [1] is -39.9 kcal/mol. For the same sequence, the Tm in data set [2] worked out at 60.8 °C.
For GATCCGTTCCGGATC ((((((...)))))) the same measures were -46 kcal/mol and 59.2 °C.
The like results for GATCCTAAGGAGGATC ((((((....)))))) were, in that order, -25.2 kcal/mol and 49.3 °C.
